This passage reports Activity, fold change (FC) and inhibition results from ChEMBL document CHEMBL4477194, “Royal Jelly Constituents Increase the Expression of Extracellular Superoxide Dismutase through Histone Acetylation in Monocytic THP-1 Cells” (J Nat Prod, 2016).

For series [1], the species on record is Homo sapiens. Nature of the series: Upregulation of HDAC1 inhibition/ERK signalling activation-mediated extracellular SOD protein expression in human THP1 cells at 100 uM incubated for 24 hrs by ELISA. Type of series: cell-based. The method, boiled down:
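THP-1 cells treated 24 h at 100 μM and collected in PBS. Cellular EC-SOD protein content measured by ELISA. Means ± SD of three independent experiments.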
On the technique in general: In an ELISA, binding on a coated surface is turned into a signal by an enzyme label.

The species entered for series [2] is Homo sapiens. Nature of the series: Upregulation of HDAC1 inhibition/ERK signalling activation-mediated extracellular SOD mRNA expression in human THP1 cells at 1 to 10 uM incubated for 24 hrs by RT-PCR method. In kind it is cell-based. The procedure, abridged: (§1)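 THP-1 cells treated 24 h at the indicated concentrations, or at 100 μM for the indicated times. EC-SOD mRNA measured by real-time RT-PCR normalized to 18S rRNA. Means ± SD of three independent experiments.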

Series [3] concerns THP-1. Nature of the series: Cytotoxicity against human THP1 cells assessed as reduction in cell viability at 100 uM after 24 hrs by MTT assay. Type of series: cell-based. As to conditions: thp-1, 24 h. The procedure, abridged:
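THP-1 cells treated 24 h in 24-well plates; medium replaced with 10% FCS-RPMI 1640 containing 0.5 mg/mL MTT, 2 h at 37 °C, 5% CO2. Formazan dissolved in 2-propanol with 0.04 N HCl, read at 595 nm (reference 655 nm). Mean ± SD, n = 3.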

For series [4], the species on record is Homo sapiens. Nature of the series: Upregulation of HDAC1 inhibition/ERK signalling activation-mediated extracellular SOD mRNA expression in human THP1 cells at 100 uM by RT-PCR method. Type of series: cell-based. As to conditions: TDE = time-dependent effect. The method, boiled down: as §1
Series [5] addresses Histone deacetylase 1 (Homo sapiens) (UniProt Q13547). Nature of the series: Inhibition of HDAC1 in human THP1 cells assessed as increase in histone H4 acetylation level at 50 uM after 12 hrs by Western blot analysis relative to control. Type of series: cell-based. The method, boiled down: (§2)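 THP-1 cells treated 12 h at the indicated concentrations. Acetylated histone H3 and H4 detected by Western blot (20 μg protein, 12% SDS-PAGE, PVDF, primary antibodies 1:1000). Histone loading checked by Coomassie staining.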
For orientation: A western blot detects proteins with antibodies after separation by electrophoresis.

For series [6] the target is unchanged. As to the kind of experiment: Inhibition of HDAC1 in human THP1 cells assessed as increase in histone H4 acetylation level at 100 uM after 12 hrs by Western blot analysis relative to control. In kind it is cell-based. The procedure, abridged:
as §2

Series [7] shares this target. As to the kind of experiment: Inhibition of HDAC1 in human THP1 cells assessed as increase in histone H3 acetylation level at 50 uM after 12 hrs by Western blot analysis relative to control. Type of series: cell-based. The procedure, abridged: as §2
Series [8] shares this target. Nature of the series: Inhibition of HDAC1 in human THP1 cells assessed as increase in histone H3 acetylation level at 100 uM after 12 hrs by Western blot analysis relative to control. Type of series: cell-based. The method, boiled down:
as §2

Series [9] shares this target. As to the kind of experiment: Upregulation of HDAC1 inhibition-mediated histone H4 acetylation-induced extracellular SOD expression in human THP1 cells at 100 uM after 12 hrs by chromatin immunoprecipitation method. In kind it is cell-based. The procedure, abridged:
(§3)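 THP-1 cells (5 × 10^6) treated 12 h, at 1 mM or 100 μM per line. Cross-linked with formaldehyde 5 min at room temperature and chromatin sonicated to 150–800 bp. Immunoprecipitated overnight on protein G beads and washed in RIPA I/II and TE. Eluted with RNase A and proteinase K. EC-SOD promoter binding expressed as % of input.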

Series [10] shares this target. As to the kind of experiment: Upregulation of HDAC1 inhibition-mediated histone H3 acetylation-induced extracellular SOD expression in human THP1 cells at 100 uM after 12 hrs by chromatin immunoprecipitation method. Type of series: cell-based. The method, boiled down:
as §3

For series [11], the species on record is Homo sapiens. Nature of the series: Induction of ERK phosphorylation in human THP1 cells at 50 to 100 uM incubated for 3 hrs by Western blot analysis. Type of series: cell-based. The procedure, abridged: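 THP-1 cells treated 3 h at the indicated concentrations. Whole-cell extracts, 20 μg protein, run on 12% SDS-PAGE and transferred to PVDF. Blocked in 1% BSA/PBS. Probed with anti-phospho-ERK and anti-ERK (1:1000), then biotin-conjugated secondary (1:1000).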

The species named for series [12] is Homo sapiens. Nature of the series: Upregulation of HDAC1 inhibition/ERK signalling activation-mediated extracellular SOD mRNA expression in human THP1 cells at 100 uM after 24 hrs in presence of ERK inhibitor U0126 by RT-PCR method. Type of series: cell-based. The method, boiled down: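 THP-1 cells pretreated 30 min with 5 μM U0126, then exposed to compound at 100 μM for 24 h. EC-SOD mRNA measured by real-time RT-PCR normalized to 18S rRNA.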

Series [13] relates to THP-1. As to the kind of experiment: Downregulation of HDAC1 mRNA expression in human THP1 cells at 100 uM after 24 hrs by RT-PCR method. In kind it is functional, cell-based. The method, boiled down: (§4)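 THP-1 cells in RPMI 1640 with 10% heat-inactivated FCS, 37 °C, 5% CO2. Seeded 2.0 × 10^6 cells per 3.5 cm dish and treated 24 h, at 1 mM for the 1 mM lines and 100 μM for the 100 μM lines. RNA extracted in TRIzol, then real-time RT-PCR normalized to 18S rRNA. Means ± SD of three independent experiments; ANOVA with Bonferroni post hoc.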

The subject of series [14] is THP-1. As to the kind of experiment: Downregulation of HDAC2 mRNA expression in human THP1 cells at 100 uM after 24 hrs by RT-PCR method. Type of series: functional, cell-based. The method, boiled down: as §4
In series [15] the test system is THP-1. As to the kind of experiment: Upregulation of HDAC4 mRNA expression in human THP1 cells at 100 uM after 24 hrs by RT-PCR method. Type of series: functional, cell-based. The method, boiled down: as §4
For series [16], the system named is THP-1. As to the kind of experiment: Downregulation of HDAC5 mRNA expression in human THP1 cells at 100 uM after 24 hrs by RT-PCR method. Type of series: functional, cell-based. The method, boiled down:
as §4

Series [17] concerns THP-1. As to the kind of experiment: Downregulation of HDAC6 mRNA expression in human THP1 cells at 100 uM after 24 hrs by RT-PCR method. In kind it is functional, cell-based. The procedure, abridged: as §4
Series [18] concerns THP-1. As to the kind of experiment: Upregulation of HDAC10 mRNA expression in human THP1 cells at 100 uM after 24 hrs by RT-PCR method. In kind it is functional, cell-based. The method, boiled down: as §4
For series [19], the target named is Histone deacetylase 1 (Homo sapiens) (UniProt Q13547). Nature of the series: Inhibition of recombinant HDAC1 catalytic domain (unknown origin) using HDAC substrate at 100 uM preincubated for 1 hr followed by substrate addition measured after 30 mins by fluorescence assay relative to control. The procedure, abridged:
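Recombinant HDAC1 in assay buffer exposed to compound at 100 μM for 1 h. Fluorogenic HDAC substrate then added, 30 min at 37 °C in the dark. Developer added, 15 min at room temperature. Fluorescence read at ex 365 nm, em 410–460 nm, relative to untreated.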

Molecules are shown by their SMILES. Calls of active or inactive are those of the source. The rule behind the calls is not given here.

Sequence of Histone deacetylase 1 (Homo sapiens) (Q13547 whole entry, the tested form may be a part): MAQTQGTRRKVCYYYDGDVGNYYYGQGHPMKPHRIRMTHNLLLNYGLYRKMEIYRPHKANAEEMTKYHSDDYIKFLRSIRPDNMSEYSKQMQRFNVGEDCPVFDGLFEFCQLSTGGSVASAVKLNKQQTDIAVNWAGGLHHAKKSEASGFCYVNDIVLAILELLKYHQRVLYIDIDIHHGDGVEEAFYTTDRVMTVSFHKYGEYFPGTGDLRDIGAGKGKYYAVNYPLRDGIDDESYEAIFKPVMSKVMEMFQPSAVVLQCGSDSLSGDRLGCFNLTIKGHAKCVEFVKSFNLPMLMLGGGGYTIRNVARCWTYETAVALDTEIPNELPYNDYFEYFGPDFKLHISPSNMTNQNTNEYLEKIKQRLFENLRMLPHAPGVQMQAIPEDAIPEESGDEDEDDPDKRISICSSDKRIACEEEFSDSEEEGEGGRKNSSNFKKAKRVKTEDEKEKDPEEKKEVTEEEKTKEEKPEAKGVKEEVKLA

One may read the inhibition as the share of the control response that was lost under treatment. For the compound `CCCCCCC(/C=C/C(=O)OCC)OO` (centres undefined), the outcome (in the series listed under Homo sapiens [1]; in series [9]; in series [10]; in the series filed under Homo sapiens [11]; in the series on THP-1 [13]; in the series with THP-1 [14]) was Active. In addition, the outcome in the series with THP-1 [15], with THP-1 [16], with THP-1 [17] and with THP-1 [18] was Active. In addition, the result in the series listed under Homo sapiens [2] and in the series filed under Homo sapiens [12] was inactive. The Activity entry in the series on THP-1 [3] was “Non-Toxic”; in the series listed under Homo sapiens [4], “Tde”. For the same compound, the fold change (FC) stood at 3.32 in series [5], 3.77 in series [6], 1.82 in series [7] and 4.27 in series [8]. Besides, the inhibition in series [19] is 50%.
